Values after ≈ are worked out from the molar mass of the structure shown.
Key:
Cryptococcus neoformans [1] = assay: Antifungal activity against Cryptococcus neoformans ATCC 32719 measured after 24 hrs; format: functional; conditions: ATCC 32719, 24 h
Candida albicans [2] = assay: Antifungal activity against Candida albicans ATCC 76615 measured after 24 hrs; format: functional; conditions: ATCC 76615, 24 h
Aspergillus flavus [3] = assay: Antifungal activity against Aspergillus flavus ATCC 16870 measured after 24 hrs; format: functional; conditions: ATCC 16870, 24 h
Saccharomyces cerevisiae = assay: Inhibition of yeast chitin synthase at 300 ug/ml using UDP-GlcNAc as substrate measured after 1 hr relative to control
In short: (§1)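 Membrane CHS from S. cerevisiae CGMCC2.145 (YPAD, 30 °C, 48 h; sonication; 55000 g pellet in Tris/33% glycerol). Wells coated with WGA and blocked with BSA. Reaction in pH 6.8 Tris-maleate with 40 mM GlcNAc, 2 mM UDP-GlcNAc, 37 °C, 1 h. Product detected with WGA-HRP and TMB/H2O2, A450. Test solutions 300–18.75 μg/mL. Inhibition = (B0−Bn)/(B0−OD0); IC50 from log c plot.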

Aspergillus fumigatus [4] = assay: Antifungal activity against Aspergillus fumigatus GIMCC 3.19 measured after 24 hrs; format: functional; conditions: GIMCC 3.19, 24 h
[5] = Inhibition of yeast chitin synthase using UDP-GlcNAc as substrate measured after 1 hr; set-up: species or system Saccharomyces cerevisiae; in short: as §1
Aspergillus flavus [6] = assay: Synergistic antifungal activity against Aspergillus flavus ATCC 16870 measured after 48 hrs in presence of fluconazole by two-dimensional broth microdilution checkboard method; format: functional; conditions: ATCC 16870, 48 h
In short: (§2)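 Two-dimensional broth microdilution checkerboard combining test agent with fluconazole per CLSI M27-A3, 35 °C for 48 h, duplicate runs. Combination MICs read. FIC index = MIC_A(comb)/MIC_A(alone) + MIC_B(comb)/MIC_B(alone). Interaction classed synergistic ≤0.5, indifferent >0.5–4, antagonistic >4.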

Cryptococcus neoformans [7] = assay: Synergistic antifungal activity against Cryptococcus neoformans ATCC 32719 assessed as FIC index measured after 48 hrs in presence of fluconazole by two-dimensional broth microdilution checkboard method; format: functional; in short: as §2
Candida albicans [8] = assay: Synergistic antifungal activity against Candida albicans ATCC 76615 assessed as FIC index measured after 48 hrs in presence of fluconazole by two-dimensional broth microdilution checkboard method; format: functional; in short: as §2
Candida albicans [9] = assay: Antifungal activity against Candida albicans ATCC 76615 measured after 48 hrs by two-dimensional broth microdilution checkboard method; format: functional; conditions: ATCC 76615, 48 h
In short: (§3)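 MICs of each agent alone re-determined in the checkerboard run. Two-dimensional broth microdilution per CLSI M27-A3, 35 °C for 48 h, each test performed twice (duplicate).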

Aspergillus flavus [10] = assay: Synergistic antifungal activity against Aspergillus flavus ATCC 16870 assessed as FIC index measured after 48 hrs in presence of fluconazole by two-dimensional broth microdilution checkboard method; format: functional; in short: as §2
Cryptococcus neoformans [11] = assay: Synergistic antifungal activity against Cryptococcus neoformans ATCC 32719 measured after 48 hrs in presence of fluconazole by two-dimensional broth microdilution checkboard method; format: functional; conditions: ATCC 32719, 48 h; in short: as §2
Aspergillus fumigatus [12] = assay: Synergistic antifungal activity against Aspergillus fumigatus GIMCC 3.19 assessed as FIC index measured after 48 hrs in presence of fluconazole by two-dimensional broth microdilution checkboard method; format: functional; in short: as §2
Cryptococcus neoformans [13] = assay: Antifungal activity against Cryptococcus neoformans ATCC 32719 measured after 48 hrs by two-dimensional broth microdilution checkboard method; format: functional; conditions: ATCC 32719, 48 h; in short: as §3
Aspergillus fumigatus [14] = assay: Synergistic antifungal activity against Aspergillus fumigatus GIMCC 3.19 assessed as fluconazole MIC mesured after 48 hrs by two-dimensional broth microdilution checkboard method; format: functional; conditions: GIMCC 3.19, 48 h; in short: as §2
Candida albicans [15] = assay: Synergistic antifungal activity against Candida albicans ATCC 76615 measured after 48 hrs in presence of fluconazole by two-dimensional broth microdilution checkboard method; format: functional; conditions: ATCC 76615, 48 h; in short: as §2
Aspergillus flavus [16] = assay: Antifungal activity against Aspergillus flavus ATCC 16870 measured after 48 hrs by two-dimensional broth microdilution checkboard method; format: functional; conditions: ATCC 16870, 48 h; in short: as §3
Aspergillus fumigatus [17] = assay: Synergistic antifungal activity against Aspergillus fumigatus GIMCC 3.19 measured after 48 hrs in presence of fluconazole by two-dimensional broth microdilution checkboard method; format: functional; conditions: GIMCC 3.19, 48 h; in short: as §2
Aspergillus fumigatus [18] = assay: Antifungal activity against Aspergillus fumigatus GIMCC 3.19 measured after 48 hrs by two-dimensional broth microdilution checkboard method; format: functional; conditions: GIMCC 3.19, 48 h; in short: as §3
Candida albicans [19] = assay: Synergistic antifungal activity against Candida albicans ATCC 76615 assessed as fluconazole MIC mesured after 48 hrs by two-dimensional broth microdilution checkboard method; format: functional; conditions: ATCC 76615, 48 h; in short: as §2
Cryptococcus neoformans [20] = assay: Synergistic antifungal activity against Cryptococcus neoformans ATCC 32719 assessed as fluconazole MIC mesured after 48 hrs by two-dimensional broth microdilution checkboard method; format: functional; conditions: ATCC 32719, 48 h; in short: as §2
Aspergillus flavus [21] = assay: Synergistic antifungal activity against Aspergillus flavus ATCC 16870 assessed as fluconazole MIC mesured after 48 hrs by two-dimensional broth microdilution checkboard method; format: functional; conditions: ATCC 16870, 48 h; in short: as §2

| Compound | MIC (Cryptococcus neoformans [1]) [µM] | MIC (Candida albicans [2]) [µM] | MIC (Aspergillus flavus [3]) [µM] | inhibition (Saccharomyces cerevisiae) [%] | MIC (Aspergillus fumigatus [4]) [µM] | also measured |
| --- | --- | --- | --- | --- | --- | --- |
| Cn1c(=O)n(CC(=O)N[C@@H](Cc2c[nH]c3ccccc23)C(=O)O)c(=O)c2ccccc21 | 600 (≈ 252 µg/mL) | > 1210 | 600 (≈ 252 µg/mL) | 43.8 | > 1210 |  |
| C[C@@H](NC(=O)Cn1c(=O)c2ccccc2n(C)c1=O)C(=O)O | 830 (≈ 253 µg/mL) | 1670 (≈ 510 µg/mL) | 830 (≈ 253 µg/mL) | 47.8 | 830 (≈ 253 µg/mL) |  |
| Cn1c(=O)n(CC(=O)N[C@@H](Cc2ccccc2)C(=O)O)c(=O)c2ccccc21 | > 1340 | > 1340 | > 1340 | 50.5 | > 1340 |  |
| Cn1c(=O)n(CC(=O)N[C@@H](CO)C(=O)O)c(=O)c2ccccc21 | > 1590 | > 1590 | 1590 (≈ 511 µg/mL) | 56.2 | 790 (≈ 254 µg/mL) |  |
| Cn1c(=O)n(CC(=O)NCCCC(=O)O)c(=O)c2ccccc21 | 800 (≈ 255 µg/mL) | 1600 (≈ 511 µg/mL) | 1600 (≈ 511 µg/mL) | 68.2 | 800 (≈ 255 µg/mL) | IC50 [5]: 300 µM |
| Cn1c(=O)n(CC(=O)N[C@@H](Cc2cnc[nH]2)C(=O)O)c(=O)c2ccccc21 | 680 (≈ 253 µg/mL) | > 1370 | > 1370 | 61.5 | 1370 (≈ 509 µg/mL) | IC50 [5]: 300 µM |
| Cn1c(=O)n(CC(=O)N2CCC[C@H]2C(=O)O)c(=O)c2ccccc21 | 770 (≈ 255 µg/mL) | > 1540 | 1540 (≈ 510 µg/mL) | 75.5 | 770 (≈ 255 µg/mL) | MIC (Aspergillus flavus [6]): 193 µM; fractional inhibitory concentration index (FICI) (Cryptococcus neoformans [7]): 1.5; fractional inhibitory concentration index (FICI) (Candida albicans [8]): 0.625; MIC (Candida albicans [9]): 773 µM (≈ 256 µg/mL); fractional inhibitory concentration index (FICI) (Aspergillus flavus [10]): 0.3125; MIC (Cryptococcus neoformans [11]): 386 µM; fractional inhibitory concentration index (FICI) (Aspergillus fumigatus [12]): 1.0625; MIC (Cryptococcus neoformans [13]): 773 µM (≈ 256 µg/mL); MIC (Aspergillus fumigatus [14]): 13 µM; MIC (Candida albicans [15]): 386 µM; MIC (Aspergillus flavus [16]): 773 µM (≈ 256 µg/mL); MIC (Aspergillus fumigatus [17]): 1540 µM; MIC (Aspergillus fumigatus [18]): 1540 µM (≈ 512 µg/mL); MIC (Candida albicans [19]): 13 µM; MIC (Cryptococcus neoformans [20]): 104 µM; IC50 [5]: 180 µM; MIC (Aspergillus flavus [21]): 7 µM |
| OC(Cn1cncn1)(Cn1cncn1)c1ccc(F)cc1F [FLUCONAZOLE] | 100 (≈ 30.6 µg/mL) | 200 (≈ 61.3 µg/mL) | 100 (≈ 30.6 µg/mL) |  | 50 (≈ 15.3 µg/mL) | MIC (Candida albicans [9]): 104 µM (≈ 31.9 µg/mL); MIC (Cryptococcus neoformans [13]): 104 µM (≈ 31.9 µg/mL); MIC (Aspergillus flavus [16]): 104 µM (≈ 31.9 µg/mL); MIC (Aspergillus fumigatus [18]): 209 µM (≈ 64 µg/mL) |
| CC(C)C[C@H](NC(=O)Cn1c(=O)c2ccccc2n(C)c1=O)C(=O)O | > 1470 | > 1470 | > 1470 | 52.8 | 730 (≈ 254 µg/mL) |  |
| Cn1c(=O)n(CC(=O)NCCC(=O)O)c(=O)c2ccccc21 | 830 (≈ 253 µg/mL) | 1670 (≈ 510 µg/mL) | 1670 (≈ 510 µg/mL) | 47.5 | 830 (≈ 253 µg/mL) |  |
| CSCC[C@H](NC(=O)Cn1c(=O)c2ccccc2n(C)c1=O)C(=O)O | 700 (≈ 256 µg/mL) | > 1400 | > 1400 | 43.1 | 1400 (≈ 512 µg/mL) |  |
| Cn1c(=O)n(CC(=O)NCC(=O)O)c(=O)c2ccccc21 | 870 (≈ 253 µg/mL) | > 1750 | 870 (≈ 253 µg/mL) | 22.6 | > 1750 |  |
| CC(C)[C@H](NC(=O)Cn1c(=O)c2ccccc2n(C)c1=O)C(=O)O | 760 (≈ 253 µg/mL) | > 1530 | > 1530 | 18.5 | 760 (≈ 253 µg/mL) |  |
| CCC(NC(=O)Cn1c(=O)c2ccccc2n(C)c1=O)C(=O)O (centres undefined) | 800 (≈ 255 µg/mL) | > 1600 | 1600 (≈ 511 µg/mL) | 13.2 | 800 (≈ 255 µg/mL) |  |
| Cn1c(=O)n(CC(=O)NC(Cc2ccc(OC(=O)Cn3c(=O)c4ccccc4n(C)c3=O)cc2)C(=O)O)c(=O)c2ccccc21 (centres undefined) | 410 (≈ 252 µg/mL) | 830 (≈ 509 µg/mL) | 410 (≈ 252 µg/mL) | 65.3 | 410 (≈ 252 µg/mL) | MIC (Aspergillus flavus [6]): 209 µM; fractional inhibitory concentration index (FICI) (Cryptococcus neoformans [7]): 0.5625; fractional inhibitory concentration index (FICI) (Candida albicans [8]): 1.125; MIC (Candida albicans [9]): 417 µM (≈ 256 µg/mL); fractional inhibitory concentration index (FICI) (Aspergillus flavus [10]): 0.625; MIC (Cryptococcus neoformans [11]): 26 µM; fractional inhibitory concentration index (FICI) (Aspergillus fumigatus [12]): 0.3125; MIC (Cryptococcus neoformans [13]): 417 µM (≈ 256 µg/mL); MIC (Aspergillus fumigatus [14]): 52 µM; MIC (Candida albicans [15]): 417 µM; MIC (Aspergillus flavus [16]): 417 µM (≈ 256 µg/mL); MIC (Aspergillus fumigatus [17]): 209 µM; MIC (Aspergillus fumigatus [18]): 834 µM (≈ 512 µg/mL); MIC (Candida albicans [19]): 13 µM; MIC (Cryptococcus neoformans [20]): 52 µM; IC50 [5]: 166 µM; MIC (Aspergillus flavus [21]): 26 µM |

— ChEMBL document CHEMBL4152260, “Design, synthesis and biological evaluation of novel quinazoline-2,4-diones conjugated with different amino acids as potential chitin synthase inhibitors” (Eur J Med Chem, 2018)
